Measurements published in ChEMBL document CHEMBL1122354, “Synthesis and antiarrhythmic activity of new [(dialkylamino)alkyl]pyridylacetamides” (1983).
Active and inactive are the calls of the source. The rule behind the calls is not given here.

How the values were obtained:
[1] = tested on: Canis familiaris; assay: Antiarrhythmic potential in conscious dogs; assay type: functional, Canis lupus familiaris, Heart
Procedure, shortened: (§1)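 Mongrel dogs with experimental myocardial infarction, conscious, with ventricular tachycardia or runs of VT. Dosed 50 mg/kg orally as solution in distilled water or acacia gum during the acute phase (16–36 h). Positive response means ≥60% suppression of ventricular arrhythmias or induction of sinus rhythm. The duration of effect was recorded in min.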

[2] = tested on: Canis familiaris; assay: (§2) Intracardiac conduction in anesthetized dogs, measured as HV; HV being the conduction time in specific intraventricular tissue; assay type: functional, Canis lupus familiaris, Cardiac ventricle
Procedure, shortened: (§3)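 Mongrel dogs under sodium pentobarbital anesthesia. His bundle electrogram recorded via left heart catheterization. His potentials recorded before dosing and 5 and 15 min after each intravenous dose, at different pacing rates. SH (stimulus to His deflection) and HV intervals measured.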

[3] = tested on: Canis familiaris; assay: Intracardiac conduction in anesthetized dogs, measured as SH; SH being the atrial His bundle conduction time; assay type: functional, Canis lupus familiaris, Atrioventricular bundle; procedure, shortened: as §3
[4] = tested on: Canis familiaris; assay: Antiarrhythmic potential in conscious dogs; inactive.; assay type: functional, organism-based; settings: Canis lupus familiaris; Heart; procedure, shortened: as §1
[5] = tested on: Canis familiaris; assay: Intracardiac conduction in anesthetized dogs, measured as SH; SH being the atrial His bundle conduction time; Value ranges from +0 to +10; assay type: functional, Canis lupus familiaris, Atrioventricular bundle; procedure, shortened: as §3
[6] = tested on: Canis familiaris; assay: Intracardiac conduction in anesthetized dogs, measured as SH; SH being the atrial His bundle conduction time; value ranges from +4 to +-85; assay type: functional, Canis lupus familiaris, Atrioventricular bundle; procedure, shortened: as §3
[7] = tested on: Canis familiaris; assay: as §2; assay type: functional, Canis lupus familiaris, Cardiac ventricle; parameters: concentration or dose not given beside the values; procedure, shortened: as §3
[8] = tested on: Canis familiaris; assay: Antiarrhythmic potential in conscious dogs; Inactive.; assay type: functional, organism-based; settings: Canis lupus familiaris; Heart; procedure, shortened: as §1
[9] = tested on: Canis familiaris; assay: Antiarrhythmic potential in conscious dogs; value ranges from 210-270; assay type: functional, Canis lupus familiaris, Heart; procedure, shortened: as §1
[10] = tested on: Canis familiaris; assay: Intracardiac conduction in anesthetized dogs, measured as SH; SH being the atrial His bundle conduction time; value ranges from +30 to +-55; assay type: functional, Canis lupus familiaris, Atrioventricular bundle; procedure, shortened: as §3
[11] = tested on: Canis familiaris; assay: Antiarrhythmic potential in conscious dogs; value ranges from +190 to +270; assay type: functional, Canis lupus familiaris, Heart; procedure, shortened: as §1
[12] = tested on: Canis familiaris; assay: Intracardiac conduction in anesthetized dogs, measured as HV; HV being the conduction time in specific intraventricular tissue; value ranges from +2 to +-50; assay type: functional, Canis lupus familiaris, Cardiac ventricle; procedure, shortened: as §3
[13] = tested on: Canis familiaris; assay: Intracardiac conduction in anesthetized dogs, measured as SH; SH being the atrial His bundle conduction time; value ranges from +10 to +50; assay type: functional, Canis lupus familiaris, Atrioventricular bundle; procedure, shortened: as §3
[14] = tested on: Canis familiaris; assay: Antiarrhythmic potential in conscious dogs;Value ranges from +27 to +280; assay type: functional, Canis lupus familiaris, Heart; procedure, shortened: as §1
[15] = tested on: Canis familiaris; assay: Intracardiac conduction in anesthetized dogs, measured as HV; HV being the conduction time in specific intraventricular tissue; Value ranges from 20-33; assay type: functional, Canis lupus familiaris, Cardiac ventricle; procedure, shortened: as §3
[16] = tested on: Canis familiaris; assay: Intracardiac conduction in anesthetized dogs, measured as SH; SH being the atrial His bundle conduction time; Value ranges from +20 to +70; assay type: functional, Canis lupus familiaris, Atrioventricular bundle; procedure, shortened: as §3
[17] = tested on: Canis familiaris; assay: Antiarrhythmic potential in conscious dogs was calculated and found that after 60 minutes the dogs died.; assay type: functional, Canis lupus familiaris, Heart
[18] = tested on: Canis familiaris; assay: Antiarrhythmic potential in conscious dogs; value ranges from +50 to +60; assay type: functional, Canis lupus familiaris, Heart; procedure, shortened: as §1
[19] = tested on: Canis familiaris; assay: Intracardiac conduction in anesthetized dogs, measured as SH; SH being the atrial His bundle conduction time; value ranges from +70 to +120; assay type: functional, Canis lupus familiaris, Atrioventricular bundle; procedure, shortened: as §3
[20] = tested on: Canis familiaris; assay: Intracardiac conduction in anesthetized dogs, measured as HV; HV being the conduction time in specific intraventricular tissue; value ranges from +100 to +210; assay type: functional, Canis lupus familiaris, Cardiac ventricle; procedure, shortened: as §3
[21] = tested on: Canis familiaris; assay: Antiarrhythmic potential in conscious dogs; the value ranges from +8 to +-240; assay type: functional, Canis lupus familiaris, Heart; procedure, shortened: as §1
[22] = tested on: Canis familiaris; assay: Antiarrhythmic potential in conscious dogs; value ranges from +155 to +300; assay type: functional, Canis lupus familiaris, Heart; procedure, shortened: as §1
[23] = tested on: Canis familiaris; assay: Antiarrhythmic potential in conscious dogs; value ranges from +120 to +380; assay type: functional, Canis lupus familiaris, Heart; procedure, shortened: as §1
[24] = tested on: Canis familiaris; assay: Intracardiac conduction in anesthetized dogs, measured as HV; HV being the conduction time in specific intraventricular tissue value ranges from +20 to +30; assay type: functional, Canis lupus familiaris, Cardiac ventricle; procedure, shortened: as §3
[25] = tested on: Canis familiaris; assay: Intracardiac conduction in anesthetized dogs, measured as SH; SH being the atrial His bundle conduction time value ranges from +15 to +35; assay type: functional, Canis lupus familiaris, Atrioventricular bundle; procedure, shortened: as §3
[26] = tested on: Canis familiaris; assay: Antiarrhythmic potential in conscious dogs; was tested and found that after 90 min the dogs died.; assay type: functional, Canis lupus familiaris, Heart
[27] = tested on: Canis familiaris; assay: Intracardiac conduction in anesthetized dogs, measured as HV; HV being the conduction time in specific intraventricular tissue; value ranges from + 60 to+135; assay type: functional, Canis lupus familiaris, Cardiac ventricle; procedure, shortened: as §3
[28] = tested on: Canis familiaris; assay: Intracardiac conduction in anesthetized dogs, measured as SH; SH being the atrial His bundle conduction time; Value ranges from +8 to +100; assay type: functional, Canis lupus familiaris, Atrioventricular bundle; procedure, shortened: as §3
[29] = tested on: Canis familiaris; assay: Antiarrhythmic potential in conscious dogs; value ranges from +45 to +360; assay type: functional, Canis lupus familiaris, Heart; procedure, shortened: as §1
[30] = tested on: Canis familiaris; assay: Intracardiac conduction in anesthetized dogs, measured as HV; HV being the conduction time in specific intraventricular tissue; value ranges from +45 to +100; assay type: functional, Canis lupus familiaris, Cardiac ventricle; procedure, shortened: as §3
[31] = tested on: Canis familiaris; assay: Intracardiac conduction in anesthetized dogs, measured as SH; SH being the atrial His bundle conduction time; value ranges from +40 to +100; assay type: functional, Canis lupus familiaris, Atrioventricular bundle; procedure, shortened: as §3
[32] = tested on: Canis familiaris; assay: Antiarrhythmic potential in conscious dogs; the value ranges from +30 to +60; assay type: functional, Canis lupus familiaris, Heart
[33] = tested on: Canis familiaris; assay: Intracardiac conduction in anesthetized dogs, measured as HV; HV being the conduction time in specific intraventricular tissue; value ranges from 35-80; assay type: functional, Canis lupus familiaris, Cardiac ventricle; procedure, shortened: as §3
[34] = tested on: Canis familiaris; assay: Intracardiac conduction in anesthetized dogs, measured as SH; SH being the atrial His bundle conduction time; value ranges from +50 to +85; assay type: functional, Canis lupus familiaris, Atrioventricular bundle; procedure, shortened: as §3
[35] = tested on: Canis familiaris; assay: Antiarrhythmic potential in conscious dogs; value ranges from +165 to +405; assay type: functional, Canis lupus familiaris, Heart; procedure, shortened: as §1
[36] = tested on: Canis familiaris; assay: Intracardiac conduction in anesthetized dogs, measured as SH; SH being the atrial His bundle conduction time; value ranges from +25 to +30; assay type: functional, Canis lupus familiaris, Atrioventricular bundle; procedure, shortened: as §3
[37] = tested on: Canis familiaris; assay: Intracardiac conduction in anesthetized dogs, measured as HV; HV being the conduction time in specific intraventricular tissue; value ranges from +0 to +30; assay type: functional, Canis lupus familiaris, Cardiac ventricle; procedure, shortened: as §3
[38] = tested on: Canis familiaris; assay: Antiarrhythmic potential in conscious dogs; value ranges from +20 to +270; assay type: functional, Canis lupus familiaris, Heart; procedure, shortened: as §1
[39] = tested on: Canis familiaris; assay: Intracardiac conduction in anesthetized dogs, measured as HV; HV being the conduction time in specific intraventricular tissue; value ranges from +25 to +30; assay type: functional, Canis lupus familiaris, Cardiac ventricle; procedure, shortened: as §3
[40] = tested on: Canis familiaris; assay: Intracardiac conduction in anesthetized dogs, measured as SH; SH being the atrial His bundle conduction time; value ranges from +15 to +20; assay type: functional, Canis lupus familiaris, Atrioventricular bundle; procedure, shortened: as §3
[41] = tested on: Canis familiaris; assay: Antiarrhythmic potential in conscious dogs; value ranges from +80 to +360; assay type: functional, Canis lupus familiaris, Heart; procedure, shortened: as §1

Compound: CC(C)CC(CCN(C(C)C)C(C)C)(C(N)=O)c1cccnc1 (stereo unspecified)
- Actual duraction [1]: 45 min
- Variation/Control [2]: 25%
- Variation/Control [3]: 20%

Compound: CC(C)CC(CCN1CCOCC1)(C(N)=O)c1ccccn1 (stereo unspecified)
- Actual duraction [4]: inactive
- Variation/Control [2]: 0%
- Variation/Control [5]: 10%

Compound: CC(C)CC(CCN(C(C)C)C1CCCCC1)(C(N)=O)c1ccccn1 (stereo unspecified)
- Actual duraction [1]: 300 min
- Variation/Control [6]: 85%
- Variation/Control [7]: 50%

Compound: CC(C)N(CCC(C(N)=O)c1ccccn1)C(C)C (stereo unspecified)
- Actual duraction [4]: inactive
- Variation/Control [3]: 0%
- Variation/Control [7]: 0%

Compound: CCCN(CCC)CCC(CC(C)C)(C(N)=O)c1ccccn1 (stereo unspecified)
- Actual duraction [8]: inactive
- Variation/Control [3]: 20%
- Variation/Control [7]: 0%

Compound: CC(C)N(CCC(C(N)=O)(c1ccccn1)C1CCCCC1)C(C)C (stereo unspecified)
- Actual duraction [9]: 270 min
- Variation/Control [10]: 55%
- Variation/Control [7]: 40%

Compound: CC(C)CCC(CCN(C(C)C)C(C)C)(C(N)=O)c1ccccn1 (stereo unspecified)
- Actual duraction [11]: 270 min
- Variation/Control [12]: 50%
- Variation/Control [13]: 50%

Compound: CCC(CC)C(CCN(C(C)C)C(C)C)(C(N)=O)c1ccccn1 (stereo unspecified)
- Actual duraction [14]: 280 min
- Variation/Control [15]: 33%
- Variation/Control [16]: 70%

Compound: CCC(C)C(CCN(C(C)C)C(C)C)(C(N)=O)c1ccccn1 (stereo unspecified)
- Actual duraction [1]: 240 min
- Variation/Control [3]: 0%
- Variation/Control [7]: 30%

Compound: CC(C)CC(CCN(C1CCCCC1)C1CCCCC1)(C(N)=O)c1ccccn1 (stereo unspecified)
- Variation/Control [3]: 45%
- Variation/Control [7]: 75%
- Actual duraction [17]: 60 min

Compound: C=C[C@H]1CN2CC[C@H]1C[C@@H]2[C@@H](O)c1ccnc2ccc(OC)cc12 [QUINIDINE]
- Actual duraction [18]: 60 min

Compound: CC(C)CC(CCCN(C(C)C)C(C)C)(C(N)=O)c1ccccn1 (stereo unspecified)
- Actual duraction [1]: 30 min
- Variation/Control [2]: 0%
- Variation/Control [3]: 15%

Compound: CCCC(CCN(C(C)C)C(C)C)(C(N)=O)c1ccccn1 (stereo unspecified)
- Actual duraction [1]: 35 min
- Variation/Control [2]: 0%
- Variation/Control [3]: 15%

Compound: CCN(CC)CCC(CC(C)C)(C(N)=O)c1ccccn1 (stereo unspecified)
- Actual duraction [4]: inactive
- Variation/Control [3]: 15%
- Variation/Control [7]: 0%

Compound: CCCCCC(CCN(C(C)C)C(C)C)(C(N)=O)c1ccccn1 (stereo unspecified)
- Actual duraction [1]: 180 min
- Variation/Control [19]: 120%
- Variation/Control [20]: 210%

Compound: CC(C)CC(CCN(C(C)C)C(C)C)(C(N)=O)c1ccncc1 (stereo unspecified)
- Actual duraction [21]: 240 min
- Variation/Control [3]: 110%
- Variation/Control [7]: 45%

Compound: CCC(CCN(C(C)C)C(C)C)(C(N)=O)c1ccccn1 (stereo unspecified)
- Actual duraction [22]: 300 min
- Variation/Control [3]: 20%
- Variation/Control [7]: 0%

Compound: CC(C)CC(CCN(C(C)C)C(C)C)(C(N)=O)c1ccccn1 (stereo unspecified) [PENTISOMIDE]
- Actual duraction [23]: 380 min
- Variation/Control [24]: 30%
- Variation/Control [25]: 35%

Compound: CCC(C)N(CCC(CC(C)C)(C(N)=O)c1ccccn1)C(C)CC (stereo unspecified)
- Actual duraction [26]: 90 min
- Variation/Control [27]: 135%
- Variation/Control [28]: 100%

Compound: CC(C)N(CCC(CC1CCCCC1)(C(N)=O)c1ccccn1)C(C)C (stereo unspecified)
- Actual duraction [29]: 360 min
- Variation/Control [30]: 100%
- Variation/Control [31]: 100%

Compound: CC(C)N(CCC(C(N)=O)(c1ccccc1)c1ccccn1)C(C)C (stereo unspecified) [DISOPYRAMIDE]
- Actual duraction [32]: 60 min

Compound: CC(C)N(CCC(Cc1ccccc1)(C(N)=O)c1ccccn1)C(C)C (stereo unspecified)
- Actual duraction [4]: inactive
- Variation/Control [33]: 80%
- Variation/Control [34]: 85%

Compound: CC(C)N(CCC(CC(C)(C)C)(C(N)=O)c1ccccn1)C(C)C (stereo unspecified)
- Actual duraction [35]: 405 min
- Variation/Control [36]: 30%
- Variation/Control [37]: 30%

Compound: CC(C)CC(CCN1C(C)CCCC1C)(C(N)=O)c1ccccn1 (stereo unspecified)
- Actual duraction [38]: 270 min
- Variation/Control [39]: 30%
- Variation/Control [40]: 20%

Compound: CC(C)N(CCC(C(N)=O)(c1ccccn1)C(C)C)C(C)C (stereo unspecified)
- Actual duraction [41]: 360 min
- Variation/Control [3]: 10%
- Variation/Control [7]: 0%
